Broadly, the Ki is the dissociation constant of the complex between target and ligand, obtained from inhibition or displacement. The low end stands for a stronger hold on the target, the high end for a looser hold on the target. For orientation: IC50 means the concentration at which inhibition is half-maximal.

The target of assay [1] is Delta-type opioid receptor (Rattus norvegicus, UniProt P33533). Briefly: Displacement of [3H]deltorphin 2 from delta opioid receptor in Sprague-Dawley rat brain P2 synaptosomal membrane. Summed up:
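Equilibrium incubation 2.5 h at 23 °C. Filtration through glass fibre filters pre-soaked in 0.1% polyethylenimine, then three washes in ice-cold buffered 0.1% BSA. Ki by Cheng–Prusoff.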
(In general: In a radioligand displacement assay an active substance lowers the binding of a labelled ligand.)

The target in assay [2] is Mu-type opioid receptor (Rattus norvegicus, UniProt P33535). Kind of assay: Displacement of [3H]DAMGO from mu opioid receptor in Sprague-Dawley rat brain P2 synaptosomal membrane.
Sequence of Mu-type opioid receptor (Rattus norvegicus, UniProt P33535) (P33535 whole entry): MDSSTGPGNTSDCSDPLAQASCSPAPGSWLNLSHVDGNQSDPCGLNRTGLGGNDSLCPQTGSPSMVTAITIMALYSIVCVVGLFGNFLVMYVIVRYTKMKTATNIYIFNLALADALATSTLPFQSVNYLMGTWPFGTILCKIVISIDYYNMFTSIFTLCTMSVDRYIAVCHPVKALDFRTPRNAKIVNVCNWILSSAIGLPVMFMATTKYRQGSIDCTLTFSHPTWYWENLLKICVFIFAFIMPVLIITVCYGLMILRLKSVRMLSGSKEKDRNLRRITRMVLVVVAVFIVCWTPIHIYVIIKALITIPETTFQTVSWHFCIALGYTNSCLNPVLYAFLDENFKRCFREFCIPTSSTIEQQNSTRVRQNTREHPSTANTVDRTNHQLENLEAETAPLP
For assay [3], the target named is T1, Delta-type opioid receptor (Mus musculus, UniProt P32300). Kind of assay: Antagonist activity at delta opioid receptor in mouse vas deference. The format is functional. Conditions: read-out: pA2 (converted). The method, boiled down: (§1)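 Organ-bath tissue preparations in physiological buffer, pH 7.5, with electrically evoked contractions. Delta antagonism on mouse vas deferens measured against deltorphin II. Mu antagonism on male Hartley guinea pig ileum myenteric plexus longitudinal muscle measured against endomorphin-2. pA2 derived by the Kosterlitz and Watt method.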
T1 sequence (P32300 whole entry): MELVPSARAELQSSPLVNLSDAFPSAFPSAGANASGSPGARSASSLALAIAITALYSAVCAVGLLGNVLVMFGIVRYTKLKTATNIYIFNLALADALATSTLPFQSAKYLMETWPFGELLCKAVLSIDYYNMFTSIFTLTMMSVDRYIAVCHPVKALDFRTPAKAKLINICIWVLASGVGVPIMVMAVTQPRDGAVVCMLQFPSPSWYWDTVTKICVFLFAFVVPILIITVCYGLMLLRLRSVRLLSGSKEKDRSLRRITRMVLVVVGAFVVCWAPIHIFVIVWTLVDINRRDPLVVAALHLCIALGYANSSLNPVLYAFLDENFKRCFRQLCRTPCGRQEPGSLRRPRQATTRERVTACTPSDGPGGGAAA

For a further assay, the species on record is Rattus norvegicus. Kind of assay: Ratio of Ki for Sprague-Dawley rat mu opioid receptor to Ki for Sprague-Dawley rat delta opioid receptor.
Assay [4] deals with T2, Mu-type opioid receptor (Cavia porcellus, UniProt P97266). Briefly: Agonist activity at mu opioid receptor in Hartley guinea pig small intestine. Format: functional, tissue-based. The method, boiled down: (§2)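 Isolated tissue assay in organ baths with balanced salt solution in physiological buffer, pH 7.5. Delta agonism measured on single mouse vas deferens, mu agonism on myenteric plexus longitudinal muscle strips (2–3 cm) from small intestine of male Hartley guinea pigs. Inhibition of electrically evoked contraction; IC50 (nM) from dose-response curves. DPDPE (MVD) and PL017 (GPI) run as internal standards. Mean ± SE of at least four tissue samples.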
T2 sequence (P97266 whole entry): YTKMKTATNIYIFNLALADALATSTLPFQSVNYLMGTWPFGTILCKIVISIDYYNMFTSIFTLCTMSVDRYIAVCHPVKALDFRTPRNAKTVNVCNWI

The target in assay [5] is T1, Delta-type opioid receptor. Kind of assay: Agonist activity at delta opioid receptor in mouse vas deference. The format is functional. The method, boiled down:
as §2

Assay [6] concerns the target T2, Mu-type opioid receptor. Briefly: Antagonist activity at mu opioid receptor in Hartley guinea pig small intestine. Conditions: read-out: pA2 (converted). Format: functional, tissue-based. Summed up: as §1

Bounds are passed on as bounds.

Sequence of Delta-type opioid receptor (Rattus norvegicus, UniProt P33533) (P33533 whole entry): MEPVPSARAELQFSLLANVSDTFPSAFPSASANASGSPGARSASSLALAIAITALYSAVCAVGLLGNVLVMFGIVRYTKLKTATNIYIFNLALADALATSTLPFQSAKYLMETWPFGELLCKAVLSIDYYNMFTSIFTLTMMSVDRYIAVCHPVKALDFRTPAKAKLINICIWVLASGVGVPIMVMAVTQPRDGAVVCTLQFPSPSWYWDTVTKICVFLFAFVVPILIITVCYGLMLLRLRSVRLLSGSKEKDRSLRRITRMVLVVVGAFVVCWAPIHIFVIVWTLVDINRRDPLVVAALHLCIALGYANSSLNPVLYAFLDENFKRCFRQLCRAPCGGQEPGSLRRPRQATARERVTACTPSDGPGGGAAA

Take `N[C@@H](Cc1ccc(O)cc1)C(=O)N1Cc2ccccc2C[C@H]1C(=O)N[C@@H](CC(=O)O)c1nc2ccccc2[nH]1`: the inhibition constant Ki in assay [1] was found to be 0.177 nM; on Mu-type opioid receptor [2], 684 nM. Moreover, the Kb in assay [3] is 1.41 nM. The Selectivity ratio in the assay filed under Rattus norvegicus was determined as 3860.
On to `N[C@@H](Cc1ccc(O)cc1)C(=O)N1Cc2ccccc2C[C@H]1C(=O)NCc1nc2ccccc2[nH]1`, for which the 50% inhibitory concentration (IC50) on Mu-type opioid receptor [4] amounted to 4220 nM; in assay [5], 50.1 nM. Also, the figures for the inhibition constant Ki (in assay [1]; on Mu-type opioid receptor [2]) were 0.913 nM and 66.9 nM, respectively. The Selectivity ratio in the assay listed under Rattus norvegicus was determined as 73.
For the compound `Cc1cc(O)cc(C)c1C[C@@H](C(=O)N1Cc2ccccc2C[C@H]1C(N)=O)N(C)C`, the Kb at Mu-type opioid receptor [6] was 501 nM; in assay [3], 0.126 nM. The inhibitory constant (Ki) amounted to 0.309 nM in assay [1] and 511 nM on Mu-type opioid receptor [2]. The Selectivity ratio in the assay listed under Rattus norvegicus amounted to 1660.
Consider `CN(C)[C@@H](Cc1c(F)cc(O)cc1F)C(=O)N1Cc2ccccc2C[C@H]1C(=O)O`, for which the inhibition constant Ki in assay [1] is 29.2 nM; on Mu-type opioid receptor [2], 573 nM. Further, in the assay listed under Rattus norvegicus, the Selectivity ratio turned out to be 20.
For `Cc1cc(O)cc(C)c1C[C@@H](C(=O)N1Cc2ccccc2C[C@H]1C(=O)O)N(C)C`, at Mu-type opioid receptor [6], the Kb is 1580 nM. Besides, the Ki in assay [1] was determined as 0.118 nM. Moreover, in the assay filed under Rattus norvegicus, the Selectivity ratio is 20600.
Turning to `CN(C)[C@@H](Cc1ccc(O)cc1)C(=O)N1Cc2ccccc2C[C@H]1C(N)=O`, the Ki in assay [1] worked out at 201 nM; at Mu-type opioid receptor [2], 1450 nM. Besides, in the assay filed under Rattus norvegicus, the Selectivity ratio amounted to 7.
On to `CN(C)[C@@H](Cc1ccc(O)cc1)C(=O)N1Cc2ccccc2C[C@H]1C(=O)O`, for which the Ki in assay [1] stood at 34.8 nM; on Mu-type opioid receptor [2] it was 1230 nM. The Selectivity ratio in the assay listed under Rattus norvegicus worked out at 35.
Regarding `N[C@@H](Cc1c(F)cc(O)cc1F)C(=O)N1Cc2ccccc2C[C@H]1C(=O)N[C@@H](CC(=O)O)c1nc2ccccc2[nH]1`, the Ki was determined as 0.162 nM in assay [1] and 225 nM at Mu-type opioid receptor [2]. Moreover, the Kb in assay [3] is 1.12 nM. Further, the Selectivity ratio in the assay filed under Rattus norvegicus worked out at 1390.
In the case of `N[C@@H](Cc1c(F)cc(O)cc1F)C(=O)N1Cc2ccccc2C[C@H]1C(=O)NCc1nc2ccccc2[nH]1`, the IC50 on Mu-type opioid receptor [4] is more than 10000 nM; in assay [5], 67.3 nM. The Ki was 1.01 nM in assay [1] and 54.5 nM on Mu-type opioid receptor [2]. In addition, in the assay listed under Rattus norvegicus, the Selectivity ratio came out at 54.
`CN(C)[C@@H](Cc1c(F)cc(O)cc1F)C(=O)N1Cc2ccccc2C[C@H]1C(N)=O`: the figures for the Ki (in assay [1]; on Mu-type opioid receptor [2]) were 176 nM and 596 nM, respectively. In addition, the Selectivity ratio in the assay listed under Rattus norvegicus turned out to be 3.

Source of the values: ChEMBL document CHEMBL1212862, “Role of 2',6'-dimethyl-l-tyrosine (Dmt) in some opioid lead compounds” (Bioorg Med Chem, 2010).
